Active and inactive are the calls of the source. The rule behind the calls is not given here.
Key:
[1] = target: Amyloid-beta precursor protein (Homo sapiens, UniProt P05067); test: Inhibition of amyloid beta (1 to 42 residues) (unknown origin) aggregation after 24 hrs by thioflavin T fluorescence assay
[2] = target: Microtubule-associated protein tau (Homo sapiens, UniProt P10636); test: Inhibition of recombinant human TAU three-repeat microtubule-binding domain aggregation expressed in Escherichia coli after 16 hrs by thioflavin T fluorescence assay
Sequence of Microtubule-associated protein tau (P10636 whole entry, the tested form may be a part): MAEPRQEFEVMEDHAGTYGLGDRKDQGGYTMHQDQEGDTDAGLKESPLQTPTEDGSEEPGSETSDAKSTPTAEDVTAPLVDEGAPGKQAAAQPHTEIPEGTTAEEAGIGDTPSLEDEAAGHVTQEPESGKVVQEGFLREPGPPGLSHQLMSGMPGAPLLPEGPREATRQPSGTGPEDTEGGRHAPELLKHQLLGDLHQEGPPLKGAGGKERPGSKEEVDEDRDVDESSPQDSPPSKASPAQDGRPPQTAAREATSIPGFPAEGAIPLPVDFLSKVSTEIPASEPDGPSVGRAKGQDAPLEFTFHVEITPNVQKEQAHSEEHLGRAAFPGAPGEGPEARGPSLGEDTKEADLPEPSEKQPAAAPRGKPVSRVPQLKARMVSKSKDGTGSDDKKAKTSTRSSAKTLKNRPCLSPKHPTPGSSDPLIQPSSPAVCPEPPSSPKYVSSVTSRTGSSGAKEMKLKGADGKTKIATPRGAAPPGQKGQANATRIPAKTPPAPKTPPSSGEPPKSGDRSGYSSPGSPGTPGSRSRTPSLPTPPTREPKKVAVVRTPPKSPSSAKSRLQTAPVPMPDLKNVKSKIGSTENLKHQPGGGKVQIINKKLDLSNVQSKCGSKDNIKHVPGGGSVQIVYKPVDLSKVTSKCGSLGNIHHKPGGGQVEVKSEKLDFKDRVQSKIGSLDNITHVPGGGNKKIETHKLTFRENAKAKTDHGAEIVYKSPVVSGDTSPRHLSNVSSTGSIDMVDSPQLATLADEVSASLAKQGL

[3] = Drug uptake in Sprague-Dawley rat brain at 50 mg/kg, po after 3 hrs by LC-MS/MS analysis; format: ADME, organism-based; conditions: read-out: Drug uptake
Summary of the method: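 Brains collected from SD rats 3 h after a 50 mg/kg oral dose; tissue drug concentration measured per g tissue. Mean ± SD, n = 3.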

[4] = Plasma concentration in Sprague-Dawley rat at 50 mg/kg, po after 3 hrs by LC-MS/MS analysis; format: ADME, organism-based
Summary of the method: (§1)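 SD rats dosed orally at 50 mg/kg; plasma drug levels followed up to 3 h. Mean ± SD, n = 3.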

[5] = Drug uptake in Sprague-Dawley rat plasma at 5 mg/kg, iv up to 3 hrs by LC-MS/MS analysis; format: ADME, organism-based; conditions: in vivo
Summary of the method: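 SD rats given 5 mg/kg intravenously; plasma concentrations sampled up to 3 h post-dose. Mean ± SD, n = 3.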

Mus musculus = test: In vivo inhibition of human tau aggregation in JNPL3 human tau P301L transgenic mouse model assessed as reduction in amount of sarkosyl-insoluble tau in brain at 20 to 40 mg/kg/day, po for 4 weeks by ELISA; format: functional, organism-based
[6] = Tmax in mouse; format: ADME, organism-based; conditions: in vivo
[7] = Cmax in Sprague-Dawley rat at 50 mg/kg, po after 30 mins by LC-MS/MS analysis; format: ADME, organism-based; set-up: dose 50 mg/kg, route oral; conditions: in vivo; summary of the method: as §1

Sequence of Amyloid-beta precursor protein (P05067 whole entry, the tested form may be a part): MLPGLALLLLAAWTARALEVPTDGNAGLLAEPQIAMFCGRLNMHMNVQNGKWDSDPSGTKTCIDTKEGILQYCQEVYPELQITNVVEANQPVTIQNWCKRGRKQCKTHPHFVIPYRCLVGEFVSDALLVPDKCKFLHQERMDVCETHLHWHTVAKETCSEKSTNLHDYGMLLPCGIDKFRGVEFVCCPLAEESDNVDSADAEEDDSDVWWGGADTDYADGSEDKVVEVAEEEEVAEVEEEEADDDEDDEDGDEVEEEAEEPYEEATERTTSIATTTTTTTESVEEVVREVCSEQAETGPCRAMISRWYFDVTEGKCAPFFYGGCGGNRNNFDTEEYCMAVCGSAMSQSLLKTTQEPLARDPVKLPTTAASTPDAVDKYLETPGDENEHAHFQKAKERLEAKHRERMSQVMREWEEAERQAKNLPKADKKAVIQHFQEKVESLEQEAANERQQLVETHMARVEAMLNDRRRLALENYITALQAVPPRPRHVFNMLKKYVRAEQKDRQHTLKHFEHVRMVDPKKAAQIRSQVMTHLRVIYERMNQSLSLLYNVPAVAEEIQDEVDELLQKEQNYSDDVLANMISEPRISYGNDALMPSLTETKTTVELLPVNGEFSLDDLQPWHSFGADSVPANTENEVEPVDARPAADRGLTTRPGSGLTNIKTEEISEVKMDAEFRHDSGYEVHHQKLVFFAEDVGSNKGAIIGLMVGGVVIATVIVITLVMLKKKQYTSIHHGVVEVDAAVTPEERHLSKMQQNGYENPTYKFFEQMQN

Question: With COc1cc(O)ccc1/C=C/C(=O)CC(=O)/C=C/c1ccc(O)cc1OC as the molecule, how does the IC50 [1] read?
Answer: Its IC50 is 4600 nM.

Question: What about the IC50 [2] of the same molecule?
Answer: Its IC50 is over 10000 nM.

Question: Which IC50 [1] does the source give for COc1cc(/C=C/C(=O)CC(=O)/C=C/c2ccco2)ccc1O here?
Answer: Its IC50 is 760 nM.

Question: And the IC50 [2]?
Answer: Its IC50 is 2000 nM.

Question: Which IC50 [1] does the source give for COc1cc(OCc2ccccn2)ccc1/C=C/c1cc(/C=C/c2ccc3cc[nH]c3c2)[nH]n1 here?
Answer: The IC50 was 1200 nM.

Question: And the IC50 [2]?
Answer: Its IC50 is 660 nM.

Question: And the concentration at 3 h [3]?
Answer: Its concentration at 3 h is 276 ng/g.

Question: And the concentration at 3 h [4]?
Answer: Its concentration at 3 h is 466 ng/mL.

Question: What about the Drug uptake [5] of the same molecule?
Answer: Its Drug uptake is “Active”.

Question: What about the inhibition (Mus musculus) of the same molecule?
Answer: Its inhibition is “Active”.

Question: What about the Tmax [6] of the same molecule?
Answer: The Tmax was 6 h.

Question: What does the source list for COc1ccc(/C=C/C(=O)CC(=O)/C=C/c2ccc3cc[nH]c3c2)c(OC)c1?
Answer: IC50 [1]: 610 nM; IC50 [2]: 700 nM

Question: With COc1ccc(O)c(/C=C/C(=O)CC(=O)/C=C/c2ccc(O)c(OC)c2)c1 as the molecule, how does the IC50 [1] read?
Answer: Its IC50 is 1800 nM.

Question: What about the IC50 [2] of the same molecule?
Answer: The IC50 was 920 nM.

Question: For COc1cc(/C=C/C(=O)CC(=O)/C=C/c2ccc3ccccc3c2)ccc1O, which IC50 [1] is on record?
Answer: The IC50 was 590 nM.

Question: What about the IC50 [2] of the same molecule?
Answer: Its IC50 is 420 nM.

Question: What does the source list for COc1cc(OCc2ccccc2)ccc1/C=C/C(=O)CC(=O)/C=C/c1ccc2cc[nH]c2c1?
Answer: IC50 [1]: 5400 nM; IC50 [2]: 610 nM

Question: Which IC50 [1] does the source give for COc1cc(/C=C/C(=O)CC(=O)/C=C/c2cccc(O)c2OC)ccc1O here?
Answer: The IC50 was 1900 nM.

Question: And the IC50 [2]?
Answer: The IC50 was 710 nM.

Question: With COc1cc(/C=C/C(=O)CC(=O)/C=C/c2cccnc2)ccc1O as the molecule, how does the IC50 [1] read?
Answer: The IC50 was over 10000 nM.

Question: And the IC50 [2]?
Answer: The IC50 was over 10000 nM.

Question: For COc1ccc(/C=C/C(=O)CC(=O)/C=C/c2ccc(O)c(OC)c2)cc1O, which IC50 [1] is on record?
Answer: Its IC50 is 2100 nM.

Question: What about the IC50 [2] of the same molecule?
Answer: The IC50 was 520 nM.

Question: For COc1ccc(/C=C/C(=O)CC(=O)/C=C/c2ccc(O)c(OC)c2)c(O)c1, which IC50 [1] is on record?
Answer: Its IC50 is 930 nM.

Question: And the IC50 [2]?
Answer: The IC50 was 1400 nM.

Question: With COc1cc(/C=C/C(=O)CC(=O)/C=C/c2c(O)cccc2OC)ccc1O as the molecule, how does the IC50 [1] read?
Answer: Its IC50 is 1600 nM.

Question: What about the IC50 [2] of the same molecule?
Answer: The IC50 was 910 nM.

Question: For COc1cc(/C=C/C(=O)CC(=O)/C=C/c2cccc(OC)c2O)ccc1O, which IC50 [1] is on record?
Answer: Its IC50 is 5400 nM.

Question: What about the IC50 [2] of the same molecule?
Answer: The IC50 was 690 nM.

Question: Which concentration at 3 h [3] does the source give for COc1cc(/C=C/C(=O)CC(=O)/C=C/c2ccc(O)c(OC)c2)ccc1O [CURCUMIN] here?
Answer: Its concentration at 3 h is 13 ng/g.

Question: With COc1cc(/C=C/C(=O)CC(=O)/C=C/c2cc(O)ccc2OC)ccc1O as the molecule, how does the IC50 [1] read?
Answer: The IC50 was 1300 nM.

Question: What about the IC50 [2] of the same molecule?
Answer: Its IC50 is 600 nM.

Question: With COc1cc(O)ccc1/C=C/C(=O)CC(=O)/C=C/c1ccc2cc[nH]c2c1 as the molecule, how does the IC50 [1] read?
Answer: The IC50 was 520 nM.

Question: What about the IC50 [2] of the same molecule?
Answer: The IC50 was 230 nM.

Question: For COc1cc(/C=C/C(=O)CC(=O)/C=C/c2ccc(O)cc2OC)ccc1O, which IC50 [1] is on record?
Answer: Its IC50 is 920 nM.

Question: What about the IC50 [2] of the same molecule?
Answer: Its IC50 is 580 nM.

Question: What does the source list for COc1cc(/C=C/C(=O)CC(=O)/C=C/c2ccc3cc[nH]c3c2)ccc1O?
Answer: IC50 [1]: 420 nM; IC50 [2]: 440 nM

Question: Which IC50 [1] does the source give for COc1cc(/C=C/C(=O)CC(=O)/C=C/c2ccc3c(c2)OCO3)ccc1O here?
Answer: Its IC50 is 3700 nM.

Question: What about the IC50 [2] of the same molecule?
Answer: The IC50 was 1200 nM.

Question: With COc1cc(OCc2ccccn2)ccc1/C=C/C(=O)CC(=O)/C=C/c1ccc2cc[nH]c2c1 as the molecule, how does the IC50 [1] read?
Answer: The IC50 was 470 nM.

Question: What about the IC50 [2] of the same molecule?
Answer: Its IC50 is 330 nM.

Question: And the Cmax [7]?
Answer: Its Cmax is 5.7 ng/mL.

Question: What about the concentration at 3 h [3] of the same molecule?
Answer: The concentration at 3 h was 1 ng/g.

Question: For COc1cc(O)cc(/C=C/C(=O)CC(=O)/C=C/c2ccc(O)c(OC)c2)c1, which IC50 [1] is on record?
Answer: Its IC50 is 1100 nM.

Question: What about the IC50 [2] of the same molecule?
Answer: The IC50 was 320 nM.

Question: With CN(C)c1ccc2nc3ccc(=[N+](C)C)cc-3sc2c1 [METHYLENE BLUE ANHYDROUS] as the molecule, how does the IC50 [1] read?
Answer: Its IC50 is 500 nM.

Question: For COc1cc(/C=C/C(=O)CC(=O)/C=C/c2ccccc2)ccc1O, which IC50 [1] is on record?
Answer: The IC50 was 2200 nM.

Question: And the IC50 [2]?
Answer: Its IC50 is 1400 nM.

Question: What does the source list for COc1cc(OCC2CCCO2)ccc1/C=C/C(=O)CC(=O)/C=C/c1ccc2cc[nH]c2c1 (stereo not drawn)?
Answer: IC50 [1]: 2500 nM; IC50 [2]: 420 nM
